PPC-1+TRAIL kill – PPC-1 cancer cell killing with TRAIL present | PPC-1 cells + TRAIL, ATPLite viability luminescence | cell killing (% activity), % at 4 µM or 5 µM | 220,000 compounds, 0.41% hits;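 active means cell killing above 50% in the first pass at 4 µM, then a duplicate retest at 5 µM averaging 50% or more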
HSP90 inh – HSP90 refolding inhibition in rabbit reticulocyte lysate. luciferase refolding luminescence, 3 h. inhibition, % at 5.6 µM. 290,000 compounds, 0.91% hits. AID 1789;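 active means inhibition above the screen-wide mean plus 3 SD, computed separately per campaign, cut at about 16% in these data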;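 further: inhibitors lower the luminescence because luciferase stays unfolded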
TRAIL sens C8 – sensitizes caspase-8 expressing cells to TRAIL; NB7+C8 cells + TRAIL, ATPlite viability luminescence; 360,000 compounds, 1% hits; inhibition (viability loss, TRAIL sensitization), % at 10 µM;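 active means compounds causing at least 50% loss of cell viability in the single-dose screen, relative to plate controls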
STAT3 inh-1 – inhibitors of IL-6 induced STAT3 signaling. U3A cells, IL-6 STAT3-luciferase reporter, luminescence; host cell line lacks STAT1. inhibition, % at 5.5 µM. 190,000 compounds, 0.89% hits. AID 862;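 active means inhibition above the mean inhibition across all screened compounds plus 3 SD, cut at about 44% in these data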
STAT3 activator – increases IL-6 driven STAT3 reporter signal | U3A cells, IL-6 STAT3-luciferase reporter, luminescence; 100% = signal with IL-6 EC80 alone | activation (% of control), % at 5.6 µM | 190,000 compounds, 0.91% hits | AID 871;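 active means activation above the screen-wide mean of compound activation plus 3 SD, cut at about 130% in these data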
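Test system: STAT3-luciferase reporter U3A cells; Detection: reporter luminescence signal; Times: 1 h compound pre-exposure, 6 h IL-6 stimulation, 37 °C; Benchmarks: IL-6-only high control; Also added: IL-6 stimulus at 33 ng/mL final.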
STAT1 inh – reduces IFN-gamma driven STAT1 reporter signal | inhibition, % at 5.5 µM | NIH 3T3 STAT1-luciferase reporter, luminescence | 200,000 compounds, 0.35% hits;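 active means inhibition above a set limit, the mean inhibition across all tested compounds plus 3 SD, cut at about 34% in these data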
STAT3 inh-2 – STAT3 inhibition, confirmation assay. 1,200 compounds, 45% hits. inhibition, % at 5.7 µM. U3A cells, IL-6 STAT3 luciferase reporter, luminescence; cell line lacks STAT1. shares compounds with STAT3 inh-1;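 active means inhibition above the hit cutoff computed for the primary STAT3 screen, cut at about 44% in these data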
NFkB inh 2 – inhibits NF-kappaB, counter-screen to STAT3 inhibitors | shares compounds with STAT3 inh-1 | HEK293T NF-kB luciferase reporter, TNF-alpha induced | inhibition, % at 5.7 µM | 1,200 compounds, 36% hits;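 active means inhibition above the mean of solvent-only control wells plus 3 SD, cutoff set per campaign, cut at about 13% in these data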
STAT1 inh STAT3c – counter-screen for STAT3 inhibitors: STAT1 inhibition; inhibition, % at 5.7 µM; shares compounds with STAT3 inh-1; 1,200 compounds, 27% hits; NIH 3T3 STAT1-luciferase reporter, IFN-gamma induced, luminescence;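 active means inhibition above the mean plus 3 SD of solvent-only control wells, limit set per screening run, cut at about 16% in these data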
Each line names hits and unclear results; the compound was inactive in the other large screens (follow-up assays come after a bar, where shown). The list is not random: actives were taken first. Their share in the collection is about 2.3%.

c1ccc(-c2csc(Nc3ccccn3)n2)cc1	none (no result: PPC-1+TRAIL kill, STAT3 inh-1, STAT3 activator, STAT1 inh)
O=C(/C=C\Nc1ccc2c(c1)OCO2)c1ccc(Cl)s1	TRAIL sens C8 73, STAT3 inh-1 62 | STAT3 inh-2 inactive | NFkB inh 2 inactive | STAT1 inh STAT3c inactive
CCn1cc([N+](=O)[O-])c(C(=O)N2N=C(c3ccc(OC)cc3OC)CC2c2ccccc2O)n1 (stereo not given)	none
Cc1noc(C)c1COC(=O)c1cc(=O)[nH]c2ccccc12	none
Cc1ccc(OCC(=O)Nc2ccc(N3CCN(C(=O)c4ccco4)CC3)cc2)cc1C	none
COc1cccc(-n2c(C)nc3c(cnn3-c3ccc(Cl)cc3)c2=O)c1	STAT3 inh-1 54.7 | STAT3 inh-2 inactive | NFkB inh 2 inactive | STAT1 inh STAT3c 16.2
O=C(Nc1cccc(Cl)c1)c1ccc(OC(=S)N2CCOCC2)cc1	STAT3 inh-1 57 | STAT3 inh-2 inactive | NFkB inh 2 inactive | STAT1 inh STAT3c inactive
C=CCn1c(/N=C/c2ccc(N(C)C)cc2)nc2ccccc21	none
Cn1c(=O)c2c(nc(Br)n2Cc2ccccc2Cl)n(C)c1=O	none
COc1ccc(Cn2c(=O)[nH]c3cc(C(=O)N4CCN(Cc5ccccc5)CC4)ccc3c2=O)cc1	STAT3 inh-1 64.4 | STAT3 inh-2 56.1 | NFkB inh 2 16.5 | STAT1 inh STAT3c inactive
O=C(COC(=O)CCc1ccccc1)NCc1ccccc1	none (no result: PPC-1+TRAIL kill, HSP90 inh, STAT3 inh-1, STAT3 activator, STAT1 inh)
Cc1cccc(OCC(=O)Nc2ccc(N3CCN(C(=O)c4ccco4)CC3)cc2)c1	STAT3 inh-1 54 | STAT3 inh-2 49 | NFkB inh 2 inactive | STAT1 inh STAT3c 17
CC(C)N(C(=S)NC1CC2CCC1C2)c1ccccc1 (stereo not given)	none
COc1cccc(C=Nc2ccc3c(c2)OCCO3)c1O	STAT3 inh-1 49.0 | STAT3 inh-2 inactive | NFkB inh 2 inactive | STAT1 inh STAT3c inactive
N=c1c2c(n(Cc3ccc(Cl)cc3)c3c1CCC3)CCC2	STAT3 inh-1 54 | STAT3 inh-2 44 | NFkB inh 2 inactive | STAT1 inh STAT3c 24
Cc1[nH]c2ccccc2c1/C=N/NC(=O)c1cccc(F)c1	none
CC(C)c1ccccc1OCCNC(=O)c1cncc(Br)c1	none
CCOc1nc2c(c(=O)n(C)c(=O)n2C)n1Cc1ccccc1Cl	STAT3 inh-1 46 | STAT3 inh-2 inactive | NFkB inh 2 inactive | STAT1 inh STAT3c inactive
O=C(COC(=O)CCCCCN=C1NS(=O)(=O)c2ccccc21)Nc1ccc(Cl)c(Cl)c1	none
CCC(=O)N1CCc2cc(S(=O)(=O)Nc3ccc4c(c3)OCCO4)ccc21	STAT3 inh-1 46.6 | STAT3 inh-2 inactive | NFkB inh 2 inactive | STAT1 inh STAT3c inactive
Cc1ccc2nc(-c3ccc(NC(=O)CCS(=O)(=O)c4ccccc4)cc3)sc2c1	TRAIL sens C8 88.0, STAT3 inh-1 71.6 | STAT3 inh-2 47.8 | NFkB inh 2 22.0 | STAT1 inh STAT3c inactive
Cc1ccsc1/C=N/Nc1nc(=O)[nH]nc1C	STAT3 inh-1 53 | STAT3 inh-2 inactive | NFkB inh 2 inactive | STAT1 inh STAT3c inactive
N=c1c2c(n(Cc3cccc(Cl)c3)c3c1CCC3)CCCC2	STAT3 inh-1 54 | STAT3 inh-2 45 | NFkB inh 2 inactive | STAT1 inh STAT3c 25
COc1ccc(N=C/C=C2\C=C(c3ccccc3)OC(C)(C)O2)cc1	STAT3 inh-1 48 | STAT3 inh-2 inactive | NFkB inh 2 inactive | STAT1 inh STAT3c inactive
CCCCOC(=O)c1[nH]c2c(c1C)C(=O)CC(c1cc(OC)c(OC)c(OC)c1)C2 (stereo not given)	STAT3 inh-1 53 | STAT3 inh-2 63 | NFkB inh 2 23 | STAT1 inh STAT3c 24
COc1ccc(NC(=O)CSc2ncccc2C(=O)OC(C)C)cc1OC	STAT3 inh-1 51 | STAT3 inh-2 inactive | NFkB inh 2 inactive | STAT1 inh STAT3c 17
Cc1cc(Cl)c(OCCN2C(=O)NC(C)(C)C2=O)c(Br)c1	none
O=C(Nc1cc(Cl)ccn1)C1CCN(S(=O)(=O)c2cccs2)CC1	STAT3 inh-1 51.2 | STAT3 inh-2 inactive | NFkB inh 2 inactive | STAT1 inh STAT3c inactive
Cc1ccn2cc(C(=O)Nc3ccc4c(c3)OCCO4)nc2c1	TRAIL sens C8 62.1, STAT3 inh-1 44.5 | STAT3 inh-2 inactive | NFkB inh 2 inactive | STAT1 inh STAT3c inactive
COc1ccccc1Nc1nc(NCc2ccco2)c2ccccc2n1	none (no result: STAT3 inh-1, STAT3 activator, STAT1 inh)
COc1ccc(/C=N/N=C(\N)c2nonc2N)cc1	STAT3 inh-1 50.6 | STAT3 inh-2 inactive | NFkB inh 2 inactive | STAT1 inh STAT3c inactive
Cc1ccc2cc(C#N)c(N3CCCN(C(=O)C4CCCO4)CC3)nc2c1C (stereo not given)	none
CCOC(=O)N1CCN(C(=O)C2CCC(=O)N(CCCN3CCCC3=O)C2)CC1 (stereo not given)	none (no result: PPC-1+TRAIL kill, STAT3 inh-1, STAT3 activator, STAT1 inh)
CS(=O)(=O)N1CCc2cc(S(=O)(=O)Nc3ccc4c(c3)OCCO4)ccc21	STAT3 inh-1 46.0 | STAT3 inh-2 inactive | NFkB inh 2 inactive | STAT1 inh STAT3c 20.8
NS(=O)(=O)c1ccc(-c2ccc(/C=N/NC(=O)c3ccccc3O)o2)cc1	none (no result: STAT3 inh-1, STAT3 activator, STAT1 inh)
CCN(CC)c1ccc(NC(=O)CN2C(=O)CSc3ncccc32)c(C)c1	STAT3 inh-1 69.7 | STAT3 inh-2 55.6 | NFkB inh 2 inactive | STAT1 inh STAT3c inactive
Cc1cc(NCCCn2ccnc2)n2nc(-c3ccc(F)cc3)cc2n1	none
CC(C)c1ccc(NC(=O)C2CCN(S(=O)(=O)c3ccc4c(c3)C(C)(C)C(=O)N4C)CC2)cc1	none (no result: PPC-1+TRAIL kill, STAT3 inh-1, STAT3 activator, STAT1 inh)
O=C(O)CCNc1ccc(NCCC(=O)O)c2c1C(=O)c1ccccc1C2=O	none (no result: PPC-1+TRAIL kill, STAT3 inh-1, STAT3 activator, STAT1 inh)
CS(=O)(=O)N1CCCC(c2nc(-c3ccc(S(=O)(=O)NCc4ccccc4)cc3)no2)C1 (stereo not given)	STAT3 inh-1 66.5 | STAT3 inh-2 72.0 | NFkB inh 2 26.0 | STAT1 inh STAT3c 22.0
COc1ccc(CNc2ccncc2)c(OC)c1OC	none (no result: PPC-1+TRAIL kill, HSP90 inh, STAT3 inh-1, STAT3 activator, STAT1 inh)
COc1ccc(S(=O)(=O)N(C)CC(=O)NCCC2=CCCCC2)cc1OC	none
N#CNC(=Nc1ccccc1)SCc1ccc(C(=O)O)cc1	none
O=S(=O)(c1cccs1)N1CCN(CC(O)COc2cc(Cl)ccc2Cl)CC1 (stereo not given)	STAT3 inh-1 54 | STAT3 inh-2 inactive | NFkB inh 2 15 | STAT1 inh STAT3c 17
Nc1nc2c(ncn2[C@@H]2O[C@H](CNCc3ccc(F)c(N4CCOCC4)c3)[C@@H](O)[C@H]2O)c(=O)[nH]1	none (no result: PPC-1+TRAIL kill, HSP90 inh, STAT3 inh-1, STAT3 activator, STAT1 inh)
Cc1ccc2nc(NC(=O)CSCC(=O)OCC(=O)c3ccc(Br)cc3)sc2c1	HSP90 inh 49.9, STAT3 inh-1 87.1, STAT1 inh 36.5 | STAT3 inh-2 66.7 | NFkB inh 2 23.1 | STAT1 inh STAT3c 32.9

High-throughput results as filed in PubChem BioAssay.
